SIAE inh: inhibitors of human sialic acid acetylesterase SIAE; Q9HAT2; SIAE FP-Rh probe binding, fluorescence polarization; inhibition, % at 9.66 µM; 0.69% of 370,000 active; AID 1053197;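 active = inhibition above a cutoff: mean of compounds within the control limits plus 3 SD of those, cut at about 17% in these data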
PRMT1 FP inh: blocks human protein arginine methyltransferase 1 | Q99873 | recombinant PRMT1, activity-based probe fluorescence polarization | inhibition, % at 2.79 µM | 1.3% of 370,000 active | AID 652257;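 active = inhibition above about 21% made by adding two undisclosed values, limit read from the data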
TCR CD3 inh: inhibitors of human TCR-CD3 interaction; TAMRA-labeled TCR probe fluorescence, biochemical; inhibition, % at 9.4 µM; 0.37% of 360,000 active; AID 651800; in the data active = inhibition above about 19%;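 note: recombinant mutant TCR 2C K166C tagged with TAMRA read by polarization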
HTRA1 inhibitor: blocks human HTRA1 serine peptidase | Q92743 | recombinant HTRA1, FP-rhodamine activity-based probe, fluorescence polarization | inhibition, % at 5.96 µM | 0.5% of 340,000 active | AID 504803; in the data active = inhibition above about 36%
Target sequence (Q92743 whole entry, looked up): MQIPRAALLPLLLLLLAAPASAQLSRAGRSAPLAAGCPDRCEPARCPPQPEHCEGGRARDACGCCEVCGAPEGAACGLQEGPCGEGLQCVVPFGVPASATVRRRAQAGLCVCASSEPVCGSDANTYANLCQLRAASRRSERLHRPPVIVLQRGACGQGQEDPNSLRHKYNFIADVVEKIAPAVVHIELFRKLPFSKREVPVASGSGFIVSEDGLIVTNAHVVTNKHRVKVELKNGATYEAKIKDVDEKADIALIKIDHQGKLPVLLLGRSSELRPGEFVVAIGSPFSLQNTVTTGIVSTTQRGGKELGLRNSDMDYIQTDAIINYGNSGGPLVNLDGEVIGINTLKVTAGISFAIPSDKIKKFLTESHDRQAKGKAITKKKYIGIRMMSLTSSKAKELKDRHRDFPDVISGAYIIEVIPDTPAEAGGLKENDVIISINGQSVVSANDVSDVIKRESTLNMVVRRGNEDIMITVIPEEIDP
ABHD4 inh: ABHD4 (mouse) inhibition, primary FP screen | Q8VD66 | purified mABHD4, FP-Rh probe fluorescence polarization | inhibition, % at 8.92 µM | 0.54% of 370,000 active | AID 720543;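 active = inhibition exceeding the mean over every tested compound plus 3 SD, cut at about 30% in these data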
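System: mouse ABHD4 enzyme, wild type / Medium: HEPES pH 7.0, NaCl, Pluronic buffer / Reagent: FP-Rh activity-based fluorescent probe / Control set: S159A mutant high control, sample median low control / Detection: fluorescence polarization with parallel and perpendicular emission, 525/598 nm / Schedule: 45 min + 60 min at 25 °C / Compound dosing: 8.92 µM, single dose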
mABHD4 conf: ABHD4 (mouse) inhibition, FP confirmation; shares compounds with ABHD4 inh; purified mABHD4, FP-Rh probe fluorescence polarization; inhibition, % at 8.92 µM; 55% of 1,800 active; AID 720658;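 active = mean inhibition across replicates above the hit cutoff set in the primary screen, cut at about 30% in these data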
SIAE confirm: human SIAE inhibition, confirmation; shares compounds with SIAE inh; SIAE FP-Rh activity-based probe, fluorescence polarization; inhibition, % at 9.66 µM; 13% of 2,300 active;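 active = mean inhibition of the replicates above the hit cutoff set in the primary screen, cut at about 17% in these data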;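 note: inhibitors lower polarization as more probe stays unbound to SIAE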
Numbers stand for hits; n = inactive; x = not tested or not shown. Compounds with a hit are over-represented: about 2.7% of the library has one in this group of screens.

SMILES	SIAE inh	PRMT1 FP inh	TCR CD3 inh	HTRA1 inhibitor	ABHD4 inh	mABHD4 conf	SIAE confirm
CC1=C([N+](=O)[O-])C(c2cccc(Br)c2)C2=C(N1)c1ccccc1C2=O (stereo not given)	28.1	n	n	n	29.7	35.2	n
O=C1N=c2ccccc2=C1c1sc(=S)n(NC(=O)c2ccccc2)c1O	22.6	n	n	n	33.2	42.0	30.8
COc1cc(CN2C[C@@H](CO)O[C@@H](n3cnc4c(Nc5ccccc5)ncnc43)C2)cc(OC)c1OC	n	n	n	x	n	x	x
Cc1ccc(C2CC(=O)Oc3cc(O)ccc32)cc1 (stereo not given)	19.3	n	n	n	55.1	43.9	n
COC(C(=O)Nc1ccnn1C1CCN(Cc2ccccn2)CC1)c1ccccc1 (stereo not given)	n	n	n	n	n	x	x
COc1cc(-c2cc(=O)c3ccc(O)cc3o2)cc(OC)c1OC	n	n	n	x	n	x	x
CCOc1ccc(S(=O)(=O)N(CC(=O)NCc2cccnc2)c2ccc(F)cc2)cc1	n	n	n	n	n	x	x
O=C(CSc1ccccc1)NCc1ccco1	n	n	n	n	n	x	x
Cc1ccccc1S(=O)(=O)N1C[C@H]2CON(C)[C@H]2C[C@H]1c1cccc(Oc2ccccc2)c1	n	n	n	n	n	x	x
O=C(/C=C/C(=O)N1CCc2ccccc2C1)N1CCc2ccccc2C1	n	n	n	n	n	x	x
Cc1oc2cc([N+](=O)[O-])c(O)c([N+](=O)[O-])c2c1C(=O)c1ccc(Cl)cc1	n	n	n	n	n	x	x
CC(OC(=O)/C=C/c1ccco1)C(=O)Nc1cccc([N+](=O)[O-])c1 (stereo not given)	n	n	n	n	n	x	x
CCC(CC)NC(=O)c1cccc([N+](=O)[O-])c1C	n	n	n	n	n	x	x
Cc1ccc(S(=O)(=O)N(C(=O)c2ccco2)c2cc3sc(=O)oc3c3ccccc23)cc1	34.2	83.7	n	n	50.2	n	n
CN(C)c1cccc(-c2ccnc(N3CCC(C(N)=O)CC3)n2)c1	n	n	x	x	n	x	x
Nc1ccc2ccc(O)cc2c1	19.4	n	n	n	40.5	32.9	n
Cc1ccc(NC(=O)CN2C(=O)S/C(=C/c3ccc(O)c([N+](=O)[O-])c3)C2=O)cc1C	24.9	n	n	n	50.6	62.9	n
CCOc1ccc(S(=O)(=O)N(C(=O)c2ccco2)c2cc3sc(=O)oc3c3ccccc23)cc1	17.9	93.1	n	n	42.1	n	n
O=S(=O)(Nc1ccc(O)c2ncccc12)c1ccccc1F	28.9	n	29.4	x	39.2	42.0	n
CCOC(=O)C1=Nc2ccccc2C1=[N+]=[N-]	n	n	n	n	n	x	x
O=C(Nc1ccccc1)c1cn2ccccc2n1	17.6	n	n	n	n	x	n
Cc1ccc(C)c(N(CC(=O)N2CCCC2)S(C)(=O)=O)c1	n	n	n	n	n	x	x
COc1ccc2[nH]c3c(NCCC4=CCCCC4)ncnc3c2c1	49.6	n	n	n	38.6	60.5	45.0
COC(=O)c1ccc(CC(=O)c2c(C)cc(O)cc2O)o1	24.2	24.4	n	n	38.2	n	n
COc1ccc(NC(=O)N(C)C[C@H]2Oc3c(NC(=O)c4ccncc4)cccc3C(=O)N([C@H](C)CO)C[C@@H]2C)cc1	22.9	n	n	n	n	x	n
SMILES	SIAE inh	PRMT1 FP inh	TCR CD3 inh	HTRA1 inhibitor	ABHD4 inh	mABHD4 conf	SIAE confirm
Oc1ccc(Nc2ccc3ccccc3c2)cc1	19.7	n	n	x	39.3	56.4	n
c1ccc(OCc2ccc(CCCN3CCOCC3)cc2)cc1	17.6	n	n	n	n	x	n
CCCOc1ccc2c(c1)C(=NN=C(N)N)c1cc(OCCC)ccc1-2	18.0	n	n	n	38.0	51.1	n
O=C(NNC(=O)C1CC(c2cccs2)=NO1)Nc1ccccc1 (stereo not given)	n	n	n	n	n	x	x
COc1ccc(OC)c(N/C(C)=C/C(=O)c2ccncc2)c1	20.6	n	n	n	49.5	n	n
N=C1S/C(=C\c2ccco2)C(=O)N1c1ccc2c(c1)OCO2	20.7	n	n	n	34.2	n	n
CCCNC(=O)c1ccc2c(=O)c(O)c(-c3ccc(C)cc3)[nH]c2c1	n	n	n	n	n	x	x

Screening data (PubChem BioAssay)
